# Experimental data as given in ChEMBL document CHEMBL3045605, “Synthesis and anticancer evaluation of novel 3,5-diaryl-thiazolo[4,5-d]pyrimidin-2-one derivatives” (2013).
# Assays:
# Assay type in all cases: functional
# NCI-H460 = test: Anticancer activity against Homo sapiens (human) NCI-H460 cells by SRB assay
# Summary of the method: (§1)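 Five-dose NCI 60-cell-line panel testing at tenfold dilutions from 10−4 to 10−8 M, with growth read by sulforhodamine B protein staining. For each cell line: GI50 is the molar concentration giving half growth inhibition; TGI is total growth inhibition (cytostatic); LC50 is the molar concentration killing 50% of the initial cells (cytotoxic).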
# COLO 205 = test: Anticancer activity against Homo sapiens (human) COLO205 cells assessed as cell growth at 10 uM by SRB assay; details: read-out: Activity
# Summary of the method: (§2)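 NCI 60-cell human tumour panel (nine cancer types) screened at one concentration, 10−5 M. Cell growth estimated by sulforhodamine B protein staining and reported as percent growth of treated cells relative to untreated controls.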
# HOP-92 [1] = test: Anticancer activity against Homo sapiens (human) HOP92 cells assessed as cell growth at 10 uM by SRB assay; details: read-out: Activity; summary of the method: as §2
# EKVX = test: Anticancer activity against Homo sapiens (human) EKVX cells assessed as cell growth at 10 uM by SRB assay; details: read-out: Activity; summary of the method: as §2
# NCI-H522 = test: Anticancer activity against Homo sapiens (human) NCI-H522 cells by SRB assay; summary of the method: as §1
# HOP-92 [2] = test: Anticancer activity against Homo sapiens (human) HOP92 cells by SRB assay
# Summary of the method: (§3)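 NCI 60-line panel, five tenfold dilutions from 10−4 to 10−8 M, growth read by sulforhodamine B staining against untreated controls. From the dose–response per line: GI50 (molar concentration giving half growth inhibition), TGI (molar concentration giving total growth inhibition, cytostatic) and LC50 (molar concentration killing 50% of initial cells, cytotoxic).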
# NCI-H23 = test: Anticancer activity against Homo sapiens (human) NCI-H23 cells by SRB assay; summary of the method: as §1
# A549 [3] = test: Anticancer activity against Homo sapiens (human) A549/ATCC cells by SRB assay; summary of the method: as §3
# CCRF-CEM [4] = test: Anticancer activity against Homo sapiens (human) CCRF-CEM cells by SRB assay; summary of the method: as §3
# HL-60(TB) = test: Anticancer activity against Homo sapiens (human) HL-60(TB) cells by SRB assay
# Summary of the method: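 NCI panel of about 60 human tumour cell lines, tested at five tenfold dilutions from 10−4 to 10−8 M, with sulforhodamine B read-out. GI50 (molar concentration giving half growth inhibition), TGI (total growth inhibition) and LC50 (50% death of initial cells) were calculated for each cell line.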
# SR = test: Anticancer activity against Homo sapiens (human) SR cells assessed as cell growth at 10 uM by SRB assay; details: read-out: Activity
# Summary of the method: (§4)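 NCI 60-cell human tumour panel (leukemia, melanoma, lung, colon, CNS, breast, ovarian, prostate, renal lines) given a single 10−5 M dose. Growth is expressed as percent growth of treated cells relative to untreated controls, with cell growth/viability estimated by sulforhodamine B protein staining.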
# A549 [5] = test: Anticancer activity against Homo sapiens (human) A549/ATCC cells assessed as cell growth at 10 uM by SRB assay; details: read-out: Activity; summary of the method: as §2
# CCRF-CEM [6] = test: Anticancer activity against Homo sapiens (human) CCRF-CEM cells assessed as cell growth at 10 uM by SRB assay; details: read-out: Activity; summary of the method: as §2
# IGROV-1 [7] = test: Anticancer activity against Homo sapiens (human) IGROV1 cells by SRB assay; summary of the method: as §3
# SK-MEL-2 = test: Anticancer activity against Homo sapiens (human) SK-MEL-2 cells by SRB assay; summary of the method: as §1
# SNB-75 [8] = test: Anticancer activity against Homo sapiens (human) SNB75 cells by SRB assay; summary of the method: as §1
# U-251 = test: Anticancer activity against Homo sapiens (human) U251 cells by SRB assay
# Summary of the method: (§5)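 NCI five-dose follow-up on the 60-line human tumour panel at tenfold dilutions from 10−4 to 10−8 M, with growth read by sulforhodamine B protein assay against untreated controls. For each cell line, GI50 (half growth inhibition), TGI (total growth inhibition) and LC50 (50% death of initial cells) are calculated as molar concentrations.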
# SNB-19 = test: Anticancer activity against Homo sapiens (human) SNB19 cells by SRB assay; summary of the method: as §1
# SW-620 = test: Anticancer activity against Homo sapiens (human) SW620 cells by SRB assay; summary of the method: as §5
# HCC 2998 = test: Anticancer activity against Homo sapiens (human) HCC2998 cells by SRB assay; summary of the method: as §3
# 786-0 = test: Anticancer activity against Homo sapiens (human) 786-0 cells assessed as cell growth at 10 uM by SRB assay; details: read-out: Activity; summary of the method: as §2
# SK-OV-3 = test: Anticancer activity against Homo sapiens (human) SKOV3 cells assessed as cell growth at 10 uM by SRB assay; details: read-out: Activity
# Summary of the method: (§6)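 Single-dose screen in the NCI 60-human-tumour-cell-line panel (nine cancer types) at 10−5 M. Cell growth was estimated by sulforhodamine B protein staining and reported as percent growth of treated cells relative to untreated controls.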
# OVCAR-8 = test: Anticancer activity against Homo sapiens (human) OVCAR8 cells assessed as cell growth at 10 uM by SRB assay; details: read-out: Activity; summary of the method: as §6
# IGROV-1 [9] = test: Anticancer activity against Homo sapiens (human) IGROV1 cells assessed as cell growth at 10 uM by SRB assay; details: read-out: Activity; summary of the method: as §2
# UACC-62 = test: Anticancer activity against Homo sapiens (human) UACC62 cells assessed as cell growth at 10 uM by SRB assay; details: read-out: Activity; summary of the method: as §4
# Malme-3M = test: Anticancer activity against Homo sapiens (human) MALME-3M cells assessed as cell growth at 10 uM by SRB assay; details: read-out: Activity; summary of the method: as §2
# SNB-75 [10] = test: Anticancer activity against Homo sapiens (human) SNB75 cells assessed as cell growth at 10 uM by SRB assay; details: read-out: Activity; summary of the method: as §6
# UO-31 = test: Anticancer activity against Homo sapiens (human) UO31 cells by SRB assay; summary of the method: as §5
# SN12C = test: Anticancer activity against Homo sapiens (human) SN12C cells by SRB assay; summary of the method: as §1
# T47D = test: Anticancer activity against Homo sapiens (human) T47D cells assessed as cell growth at 10 uM by SRB assay; details: read-out: Activity; summary of the method: as §4
# MCF7 = test: Anticancer activity against Homo sapiens (human) MCF7 cells assessed as cell growth at 10 uM by SRB assay; details: read-out: Activity; summary of the method: as §2
# DU-145 = test: Anticancer activity against Homo sapiens (human) DU145 cells assessed as cell growth at 10 uM by SRB assay; details: read-out: Activity; summary of the method: as §2
# PC-3 = test: Anticancer activity against Homo sapiens (human) PC3 cells assessed as cell growth at 10 uM by SRB assay; details: read-out: Activity; summary of the method: as §6
# TK-10 = test: Anticancer activity against Homo sapiens (human) TK10 cells assessed as cell growth at 10 uM by SRB assay; details: read-out: Activity; summary of the method: as §4
# CAKI-1 = test: Anticancer activity against Homo sapiens (human) CAKI-1 cells assessed as cell growth at 10 uM by SRB assay; details: read-out: Activity; summary of the method: as §2
# ACHN = test: Anticancer activity against Homo sapiens (human) ACHN cells assessed as cell growth at 10 uM by SRB assay; details: read-out: Activity; summary of the method: as §2
structure (smiles),measurement,setting,value
O=c1sc2c(Cl)nc(-c3ccccc3)nc2n1-c1ccccc1,GI50,NCI-H460,25.1 µM
same,growth at 10 µM,COLO 205,52%
same,growth at 10 µM,HOP-92 [1],24%
same,growth at 10 µM,EKVX,84%
same,GI50,NCI-H522,1.23 µM
same,TGI,NCI-H522; read-out: pTGI (converted),3.02 µM
same,GI50,HOP-92 [2],3.09 µM
same,TGI,HOP-92 [2]; read-out: pTGI (converted),67.6 µM
same,GI50,NCI-H23,3.63 µM
same,TGI,NCI-H23; read-out: pTGI (converted),30.9 µM
same,GI50,A549 [3],43.7 µM
same,GI50,CCRF-CEM [4],3.8 µM
same,GI50,HL-60(TB),5.89 µM
same,growth at 10 µM,SR,8%
same,growth at 10 µM,A549 [5],87%
same,growth at 10 µM,CCRF-CEM [6],23%
same,GI50,IGROV-1 [7],1.78 µM
same,LC50,IGROV-1 [7],18.2 µM
same,TGI,IGROV-1 [7]; read-out: pTGI (converted),4.79 µM
same,GI50,SK-MEL-2,9.12 µM
same,TGI,SK-MEL-2; read-out: pTGI,43.7 µM
same,GI50,SNB-75 [8],1.86 µM
same,CC50,SNB-75 [8]; read-out: pLC50 (the source's name) (converted),56.2 µM
same,TGI,SNB-75 [8]; read-out: pTGI (converted),13.8 µM
same,GI50,U-251,3.72 µM
same,TGI,U-251; read-out: pTGI (converted),18.6 µM
same,GI50,SNB-19,41.7 µM
same,GI50,SW-620,2.75 µM
same,TGI,SW-620; read-out: pTGI (converted),9.12 µM
same,GI50,HCC 2998,81.3 µM
same,growth at 10 µM,786-0,41%
same,growth at 10 µM,SK-OV-3,81%
same,growth at 10 µM,OVCAR-8,-45%
same,growth at 10 µM,IGROV-1 [9],-65%
same,growth at 10 µM,UACC-62,62%
same,growth at 10 µM,Malme-3M,62%
same,growth at 10 µM,SNB-75 [10],12%
same,GI50,UO-31,1.32 µM
same,TGI,UO-31; read-out: pTGI (converted),2.88 µM
same,GI50,SN12C,7.41 µM
same,growth at 10 µM,T47D,57%
same,growth at 10 µM,MCF7,77%
same,growth at 10 µM,DU-145,34%
same,growth at 10 µM,PC-3,11%
same,growth at 10 µM,TK-10,51%
same,growth at 10 µM,CAKI-1,-30%
same,growth at 10 µM,ACHN,42%
